High-throughput results from PubChem BioAssay.
T cruzi inh – blocks replication of Trypanosoma cruzi. T. cruzi beta-gal in NIH3T3, luminescence, 90 h. inhibition, % (concentration not given with the values). 300,000 tested, 1.4% active. AID 1885;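 active means mean inhibition across valid replicates above about 55%, limit read from the data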;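 further: signal also drops with host cell toxicity which is not excluded here; 0% = plate median of DMSO wells and 100% = zero luminescence signal; higher percent means less beta-gal luminescence so fewer parasites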
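System – NIH/3T3 host cells with β-galactosidase reporter T. cruzi · Doses – single 50 nL compound addition per well in DMSO · Reagent – 5000 T. cruzi trypomastigotes/well · Medium – Low-serum DMEM with 2% FBS · Timing – ≥90 h infection period, 3 h prior cell attachment · Evaluation – parasite load inhibition, % · Technique – GalScreen luminescence, 60 min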
AI-2 QS mod – Vibrio harveyi AI-2 quorum sensing modulation; Vibrio harveyi JMH597 AI-2 luminescence/OD600 ratio, 9 h; hits give low values; strain lacks LuxN and CqsS sensors; 0 = neutral-control median; activity change, % at 7.5 µM; 300,000 tested, 0.4% active; in the data active means activity change below about -75%, passing the limit was not always enough;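 further: luminescence divided by OD600 gain over 9 h not by final OD600 alone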
V-ATPase pHluor – regulators of yeast V-ATPase proton transport; S. cerevisiae, pHLuorin cytosolic pH fluorescence; response, % at 10 µM; 350,000 tested, 0.37% active; in the data active means response mostly above about 7.3%, no sharp cut-off; inactive means mostly below about 5.4%; further: actives read high
Yeast superoxide – lowers age-related superoxide in aged yeast cells. S. cerevisiae aged cells, superoxide DHE fluorescence; hits give low values. 330,000 tested, 0.18% active. superoxide response (% of plate mean), % at 10 µM;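 active means superoxide response under a set limit, about three screen SD below normal, cut at about 65% in these data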;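 further: yeast aged for seven days with compound at 30 °C before DHE staining; 100% = average MFI of all compound-treated wells on the plate with controls excluded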
HIF activator – HIF pathway transcriptional activation. U2OS HRE-luciferase reporter, luminescence; normalized: DMSO 0%, desferrioxamine 100%. activation, % at 7.5 µM (by protocol). 300,000 tested, 0.32% active. AID 1910;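 active means mean activation of at least 10% of the iron chelator positive control signal, with at least half of replicates also reaching 10%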
CendR NRP1 mod – NRP-1/CendR interaction modulation. FAM-RPARPAR peptide binding to NRP-1, fluorescence polarization. inhibition, % at 25 µM. 360,000 tested, 0.85% active. AID 602438;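 active means inhibition or corrected inhibition above about 18%, plus a signal ratio from 0.5 to 1.5, limit read from the data, passing the limit was not always enough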
Target sequence (O14786 whole entry, looked up): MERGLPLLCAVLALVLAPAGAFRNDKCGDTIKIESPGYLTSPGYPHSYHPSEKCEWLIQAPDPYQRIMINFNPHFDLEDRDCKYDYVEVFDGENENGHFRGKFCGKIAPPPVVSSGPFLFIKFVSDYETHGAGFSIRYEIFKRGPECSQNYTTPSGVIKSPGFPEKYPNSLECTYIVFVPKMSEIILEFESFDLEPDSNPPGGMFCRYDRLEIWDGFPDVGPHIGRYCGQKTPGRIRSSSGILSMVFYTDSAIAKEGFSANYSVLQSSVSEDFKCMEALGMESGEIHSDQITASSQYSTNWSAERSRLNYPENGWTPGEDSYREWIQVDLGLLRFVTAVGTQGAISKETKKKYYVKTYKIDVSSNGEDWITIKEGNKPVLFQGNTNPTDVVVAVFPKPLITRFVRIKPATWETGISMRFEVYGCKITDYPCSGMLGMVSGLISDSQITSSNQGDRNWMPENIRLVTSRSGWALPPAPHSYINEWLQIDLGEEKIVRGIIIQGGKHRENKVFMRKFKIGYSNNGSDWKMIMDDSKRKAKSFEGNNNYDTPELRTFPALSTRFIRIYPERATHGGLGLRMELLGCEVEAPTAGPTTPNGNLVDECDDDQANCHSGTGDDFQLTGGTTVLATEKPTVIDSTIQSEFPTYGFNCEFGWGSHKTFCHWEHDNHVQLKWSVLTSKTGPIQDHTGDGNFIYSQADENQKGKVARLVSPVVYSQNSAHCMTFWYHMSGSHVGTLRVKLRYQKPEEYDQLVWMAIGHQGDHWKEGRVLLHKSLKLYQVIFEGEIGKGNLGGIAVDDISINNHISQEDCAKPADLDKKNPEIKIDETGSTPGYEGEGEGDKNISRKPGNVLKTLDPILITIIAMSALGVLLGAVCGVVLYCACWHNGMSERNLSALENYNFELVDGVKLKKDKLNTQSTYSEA
CR mimetic CP – yeast aging superoxide inhibition, cherry pick confirmation. shares compounds with Yeast superoxide. S. cerevisiae aging, superoxide DHE fluorescence; hits give low values. superoxide response (% of plate), % at 10 µM. 850 tested, 1% active. AID 434994;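 active means superoxide signal below 65% of the plate average of sample wells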;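 further: cells aged with compound for 7 days at 30 degrees C before staining; 100% equals mean DHE fluorescence of all compound wells on the plate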
DHE counter – counter-screen for compounds affecting DHE oxidation and fluorescence in yeast | fluorescence response, % at 10 µM | shares compounds with Yeast superoxide | 850 tested, under 10 active | AID 435000 | S. cerevisiae BY4741, flow cytometry; hits give low values;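 active means fluorescence response below 15%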;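 further: percent of the mean fluorescence averaged over all compound wells on the plate; lower means stronger quenching of DHE signal or ROS scavenging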
* = called active by the depositor; . = no result shown. In the library only some 3% were active in any assay of this set; here they are far more common.

SMILES | T cruzi inh | AI-2 QS mod | V-ATPase pHluor | Yeast superoxide | HIF activator | CendR NRP1 mod | CR mimetic CP | DHE counter
COC(=O)CN(c1ccc(C)cc1)S(=O)(=O)c1ccc(F)cc1 | -9 | -13 | -4 | 50* | 0 | 5 | 104 | 107
Cc1cc(C)n2nc(CC(=O)NNC(=O)c3ccc(N(C)C)cc3)nc2n1 | -17 | -17 | -1 | 118 | 0 | -3 | . | .
Cc1ccccc1C(=O)c1c[nH]c(C(=O)N2CCN(c3ccccc3F)CC2)c1 | 5 | 21 | 2 | 109 | 0 | -7 | . | .
N#C/C(=C\c1ccc(N2CCOCC2)o1)c1ccccc1 | -10 | 14 | -1 | 99 | . | -231 | . | .
O=C(/C=C/c1ccccc1)NC(NC(=S)Nc1cccc(O)c1)C(Cl)(Cl)Cl (centres undefined) | 2 | 11 | 3 | 80 | 0 | -13 | . | .
COc1ccc(OC)c(C2C=C(c3ccc(C)c(C)c3)Nc3nnnn32)c1 (centres undefined) | 18 | 19 | -7 | 93 | 3 | 6 | . | .
O=C(/C=C/c1cccs1)NC(=S)NNC(=O)Cc1cccs1 | -5 | -44 | -1 | 39* | 0 | 29* | 73 | 97
Cc1c(C(=O)N2CCN(Cc3ccccc3)CC2)sc2ncnc(N3CCOCC3)c12 | 25 | 36 | 2 | 102 | 0 | -4 | . | .
C=CCn1c(SCC(=O)Nc2cc(NC(C)=O)ccc2OC)nnc1-c1cccnc1 | -12 | 10 | 3 | 105 | 0 | -5 | 94 | 94
Cc1cc(C)n(CC(=O)N/N=C/c2cccs2)n1 | 14 | 15 | 3 | 86 | 1 | -4 | . | .
CCCCOc1ccc(N(CC(=O)NC2CCCC2)C(=O)CCC(=O)Nc2ccccn2)cc1 | 6 | 19 | 3 | 122 | 0 | 2 | . | .
COc1ccccc1N1CCN(S(=O)(=O)c2cn(C)cn2)CC1 | -15 | 17 | 3 | 65* | 0 | -1 | 93 | 103
OC(CN1CCCCC1)Cn1c2ccc(Cl)cc2c2cc(Cl)ccc21 (centres undefined) | 82* | 0 | -1 | 45* | -22 | 0 | 96 | 93
CCOC(=O)N1CCN(CC(=O)Nc2sc(CC)cc2C(=O)c2ccc(OC)cc2)CC1 | 45 | 50 | -5 | 58* | 0 | 10 | 106 | 101
Cc1ccc(C)c(-n2c(-c3ccc(Br)cc3)csc2=NC(=O)c2ccccc2F)c1 | 64* | 11 | -3 | 53* | -7 | 1 | 106 | 90
CCCCNC(=O)CC(C(=O)N1CCc2ccccc21)n1ccnc1 (centres undefined) | -7 | 20 | 3 | 105 | 0 | 7 | . | .
O=C(CSc1c2c(nc3ccccc13)CCCC2)NCc1ccco1 | 31 | 15 | 2 | 117 | 0 | -8 | . | .
CC(C)Cn1cc(C(=O)NCc2cccs2)c2c3ccccc3n(C)c2c1=O | 35 | 29 | -5 | 62* | 0 | -9 | 125 | 119
CCCCn1c(N)c(N(CC(C)C)C(=O)c2cc(Br)c(Br)s2)c(=O)[nH]c1=O | . | . | 2 | . | . | 10 | . | .
CCc1nc(NC(C)(C)C)c2cnn(-c3ccccc3)c2n1 | 21 | 29 | 1 | 95 | 3 | -18 | 101 | 97
CCOc1ccccc1NC(=O)COC(=O)CC(C)(C)CC1=NS(=O)(=O)c2ccccc2N1 | 7 | 7 | 6 | 58* | 2 | 14 | 106 | 110
Cc1cccc(NC(=O)c2nc[nH]c2C(=O)N[C@@H](CC(C)C)C(=O)OCc2ccccc2)c1 | 21 | 24 | 3 | 63* | 0 | -6 | 91 | 94
CCCNC(=O)COc1cccc(C(=O)NCc2ccccc2)c1 | -10 | 7 | 0 | 102 | 0 | 14 | . | .
Fc1ccc2c(c1)c1n[nH]c(=S)nc1n2CCc1ccccc1 | -11 | 10 | 0 | . | -1 | 0 | . | .
O=C(O)c1ccc(NS(=O)(=O)c2cc(Cl)ccc2Cl)cc1 | 13 | 49 | 7 | 105 | 0 | 7 | 114 | 119
SMILES | T cruzi inh | AI-2 QS mod | V-ATPase pHluor | Yeast superoxide | HIF activator | CendR NRP1 mod | CR mimetic CP | DHE counter
COc1ccccc1NC(=O)/C=C1\NC(=O)CS1 | 1 | 1 | 1 | 82 | -27 | -12 | . | .
COc1cc2c(cc1OC)CN(CC(=O)Nc1ccc3c(c1)OCO3)CC2 | 13 | 9 | 0 | 84 | 0 | -15 | . | .
Cc1cc2nc(CS(=O)(=O)c3ccccc3)cc(=O)n2[nH]1 | -9 | 6 | -1 | 108 | 0 | -20 | . | .
CCCCn1c(=O)[nH]c2nc3cc(N)ccc3nc2c1=O | . | . | -3 | 95 | . | 132 | . | .
CCN(CC(=O)Nc1ccccc1C(F)(F)F)C(=O)c1oc2c(Cl)cccc2c1C | 15 | -2 | 1 | 110 | 0 | 4 | . | .
C#CCOCCOCCOCCNc1nc(N2CCN(C(=O)[C@H](CCCCN)n3cc([C@@H](N)C(C)CC)nn3)CC2)nc(N2CCN(C(=O)[C@H](Cc3ccc(O)cc3)n3cc([C@@H](N)CC(C)C)nn3)CC2)n1 (some centres undefined) | -3 | 0 | 7 | 108 | 1 | 1 | . | .
COc1ccccc1N(C)S(=O)(=O)c1ccc(C(=O)NCC(C)C)cc1 | 1 | 14 | 1 | 107 | -1 | 6 | . | .
C/C(=C/c1ccccc1)C(=O)N1CCN(c2ccccc2F)CC1 | 10 | 5 | -1 | 109 | 1 | 1 | . | .
Cc1ccc(NC(=O)C2CCC(CNC(=O)[C@@H]3Cc4ccccc4CN3)CC2)c(C)c1 (some centres undefined) | 3 | 41 | 2 | 100 | 0 | 3 | . | .
CSCCC(C(=O)NCc1cccs1)N1C(=O)c2ccccc2C1=O (centres undefined) | 1 | 45 | -103 | 103 | 1 | -4 | . | .
CCCCNc1ncnc2c1cnn2-c1ccccc1 | 3 | 11 | 2 | 110 | 4 | 8 | 105 | 108
COc1ccc(NC(=O)N2CCc3ccccc3C2)cc1 | 4 | 7 | -1 | 52* | 2 | -6 | 101 | 102
CC1(C)Cc2ccccc2C2=NNC(=O)C2=N1 | 50 | 7 | 0 | 56* | -6 | 16 | 89 | 87
OC(CN1CCOCC1)Cn1c2ccccc2c2ccccc21 (centres undefined) | 6 | -12 | 5 | 44* | -24 | -6 | 97 | 105
COc1ccc(NC(=O)c2cc(-c3ccco3)on2)cc1OC | -12 | 23 | 0 | 94 | 0 | -23 | . | .
Cc1cc(-c2nnc(SCC(=O)Nc3ccccc3)n2C)no1 | -3 | 35 | 3 | 58* | 0 | 23 | 104 | 115
CCCC1(c2ccccc2)NC(=O)N(CC(=O)Nc2ccc3c(c2)OCCO3)C1=O (centres undefined) | . | . | -1 | 104 | . | -6 | . | .
COc1ccc(-c2nnc(NC(=O)c3ccc(S(=O)(=O)N(C)CC4CCCO4)cc3)o2)c(OC)c1 (centres undefined) | 5 | 28 | -4 | 100 | -1 | -10 | 94 | 97
COC(=O)c1cccc(S(=O)(=O)N2CCCC2)c1 | -9 | 14 | 3 | 91 | 0 | -5 | 98 | 87
Cc1ccc(C2CC(=O)N3CN(c4ccc(Br)cc4)CSC3=C2C#N)o1 (centres undefined) | -11 | 48 | -2 | 105 | 3 | -100 | . | .
